Measured values reported in ChEMBL document CHEMBL4765234 (J Med Chem, 2016).
In brackets after ≈: the same amount, converted by molar mass. Activity calls are given as the source filed them. The rule behind the calls is not given here.

How the values were obtained:
[1] = biological target: T1, Peroxisome proliferator-activated receptor alpha (Homo sapiens) (UniProt Q07869); test: Displacement of [3H]-[…] from PPARalpha (unknown origin) expressed in baculovirus infected Sf9 insect cells upto 30 uM measured after 10 hrs by microbeta scintillation counting analysis; conditions: dose microM <=30, time 10.0 hrs
T1 sequence (whole entry): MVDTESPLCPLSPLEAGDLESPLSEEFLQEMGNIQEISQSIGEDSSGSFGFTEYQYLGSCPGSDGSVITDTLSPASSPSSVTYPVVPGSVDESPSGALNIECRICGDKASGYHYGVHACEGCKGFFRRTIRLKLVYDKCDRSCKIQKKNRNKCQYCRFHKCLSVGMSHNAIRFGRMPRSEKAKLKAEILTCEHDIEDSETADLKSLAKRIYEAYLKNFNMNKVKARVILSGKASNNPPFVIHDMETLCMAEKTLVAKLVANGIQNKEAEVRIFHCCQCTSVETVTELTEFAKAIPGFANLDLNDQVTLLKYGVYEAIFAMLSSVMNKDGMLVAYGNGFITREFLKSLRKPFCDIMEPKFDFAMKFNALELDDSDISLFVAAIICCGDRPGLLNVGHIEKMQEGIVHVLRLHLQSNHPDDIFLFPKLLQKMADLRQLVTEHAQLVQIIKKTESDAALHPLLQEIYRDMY
Procedure, shortened: (§1)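 Scintillation proximity assay. Sf9 lysates with baculovirus-expressed PPARα (0.3 μg), PPARδ (0.5 μg) or PPARγ (1.25 μg), each with RXRα, were bound via biotinylated DR2 oligo (0.126 nM) to streptavidin yttrium silicate beads. Buffer was HEPES pH 7.8 with KCl, MgCl2, DTT, CHAPS, 14% glycerol and salmon sperm DNA. A 3H reference agonist ligand was used, with 11 compound concentrations, for 10 h. Nonspecific binding was defined with 10000 nM unlabeled reference. Ki was derived from IC50.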

[2] = biological target: Free fatty acid receptor 1 (Rattus norvegicus) (UniProt Q8K3T4); test: Agonist activity at GPR40 in Sprague-Dawley rat pancreatic islets assessed as induction of glucose-mediated insulin secretion measured after 90 mins in EBSS buffer by ELISA; type: tissue-based; conditions: Pancreatic islet
Sequence of Free fatty acid receptor 1 (Rattus norvegicus) (Q8K3T4 whole entry): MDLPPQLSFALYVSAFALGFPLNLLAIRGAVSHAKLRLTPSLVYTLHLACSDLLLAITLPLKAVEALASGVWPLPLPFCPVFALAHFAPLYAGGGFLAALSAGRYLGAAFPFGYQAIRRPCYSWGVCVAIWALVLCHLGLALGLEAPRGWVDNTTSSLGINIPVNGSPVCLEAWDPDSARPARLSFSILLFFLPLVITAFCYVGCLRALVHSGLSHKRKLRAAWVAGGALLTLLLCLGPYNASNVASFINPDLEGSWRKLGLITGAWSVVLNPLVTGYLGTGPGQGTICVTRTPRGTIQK
Procedure, shortened: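 Glucose-dependent insulin secretion in mouse MIN6 cells or rat islet cells, scored as secretion above the glucose-alone level.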

[3] = biological target: T2, Free fatty acid receptor 1 (Homo sapiens, UniProt O14842); test: Agonist activity at human recombinant full-length Prolink-tagged GPR40 fused with EA-tagged beta-arrestin expressed in human HEK293 cells assessed as induction of beta-arrestin recruitment measured after 90 mins by beta-galactosidase based PathHunter assay relative to control; type: cell-based; conditions: filed as agonist
T2 sequence (O14842 whole entry, the tested form may be a part): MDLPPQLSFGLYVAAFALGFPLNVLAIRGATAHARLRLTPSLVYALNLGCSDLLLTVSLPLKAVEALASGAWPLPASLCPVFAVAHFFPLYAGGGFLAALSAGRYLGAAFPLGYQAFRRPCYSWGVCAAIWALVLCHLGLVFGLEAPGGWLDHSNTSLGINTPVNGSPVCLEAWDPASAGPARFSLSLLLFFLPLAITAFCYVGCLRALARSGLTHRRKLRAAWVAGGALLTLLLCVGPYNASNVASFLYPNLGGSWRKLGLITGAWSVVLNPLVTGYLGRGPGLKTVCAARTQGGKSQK
Procedure, shortened: (§2)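 PathHunter β-gal complementation. Cells were incubated overnight at 5000/well in medium with 1% heat-inactivated FBS. Compound was added as a 20-point 2-fold series from a top final of 100 μM (1% DMSO) for 90 min at 37 °C, followed by detection reagents and chemiluminescence read after 1 h at rt.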

[4] = Dissociation constant, pKa2 of compound by potentiometric method; type: physicochemical
Procedure, shortened: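 pKa values measured potentiometrically.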

[5] = biological target: T3, Peroxisome proliferator-activated receptor gamma (Homo sapiens) (UniProt P37231); test: Displacement of [3H]-[…] from PPARgamma (unknown origin) expressed in baculovirus infected Sf9 insect cells upto 30 uM measured after 10 hrs by microbeta scintillation counting analysis; conditions: dose microM <=30, time 10.0 hrs; procedure, shortened: as §1
T3 sequence (whole entry): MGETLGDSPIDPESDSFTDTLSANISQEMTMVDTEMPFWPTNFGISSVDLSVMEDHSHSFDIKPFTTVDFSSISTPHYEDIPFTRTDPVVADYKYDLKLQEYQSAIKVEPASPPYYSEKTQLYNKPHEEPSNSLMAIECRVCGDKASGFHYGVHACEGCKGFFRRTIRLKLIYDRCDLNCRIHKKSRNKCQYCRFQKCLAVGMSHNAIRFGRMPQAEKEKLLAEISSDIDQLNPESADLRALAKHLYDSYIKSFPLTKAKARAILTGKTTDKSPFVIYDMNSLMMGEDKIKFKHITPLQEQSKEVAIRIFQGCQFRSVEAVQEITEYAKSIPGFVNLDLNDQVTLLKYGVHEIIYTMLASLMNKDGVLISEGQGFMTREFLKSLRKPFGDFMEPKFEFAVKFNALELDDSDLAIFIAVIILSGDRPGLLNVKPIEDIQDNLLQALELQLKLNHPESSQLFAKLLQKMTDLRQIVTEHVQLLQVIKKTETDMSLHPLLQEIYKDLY

[6] = biological target: Free fatty acid receptor 1 (Rattus norvegicus, UniProt Q8K3T4); test: Agonist activity at Prolink-tagged rat GPR40 fused with EA-tagged beta-arrestin expressed in human U2OS cells assessed as induction of beta-arrestin recruitment measured after 90 mins by beta-galactosidase based PathHunter assay; type: cell-based; procedure, shortened: as §2
Sequence of Free fatty acid receptor 1 (Rattus norvegicus, UniProt Q8K3T4) (Q8K3T4 whole entry, the tested form may be a part): as the sequence (Q8K3T4 whole entry) above

[7] = biological target: T2, Free fatty acid receptor 1; test: Agonist activity at human recombinant full length GPR40 overexpressed in human HEK293 cells assessed as increase in inositol phosphate accumulation in presence of terbium cryptate-labeled anti IP1/d2-labelled IP1 measured after 120 mins by HTRF assay relative to AMG837; type: functional, cell-based; conditions: filed as agonist
Procedure, shortened: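 HEK293 hGPR40 cells (20K/well) were cultured overnight, washed, and held in IP1 stimulation buffer. IP-1 was measured by competitive HTRF immunoassay with terbium cryptate anti-IP1 mAb and d2-labelled IP1.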

[8] = Clearance in mouse liver microsomes by LC-MS/MS analysis; type: ADME, Microsome
[9] = biological target: Voltage-gated inwardly rectifying potassium channel KCNH2 (Homo sapiens, UniProt Q12809); test: Inhibition of human ERG at 10 to 100 uM; conditions: dose 10-100 µM
Sequence of Voltage-gated inwardly rectifying potassium channel KCNH2 (Q12809 whole entry, the tested form may be a part): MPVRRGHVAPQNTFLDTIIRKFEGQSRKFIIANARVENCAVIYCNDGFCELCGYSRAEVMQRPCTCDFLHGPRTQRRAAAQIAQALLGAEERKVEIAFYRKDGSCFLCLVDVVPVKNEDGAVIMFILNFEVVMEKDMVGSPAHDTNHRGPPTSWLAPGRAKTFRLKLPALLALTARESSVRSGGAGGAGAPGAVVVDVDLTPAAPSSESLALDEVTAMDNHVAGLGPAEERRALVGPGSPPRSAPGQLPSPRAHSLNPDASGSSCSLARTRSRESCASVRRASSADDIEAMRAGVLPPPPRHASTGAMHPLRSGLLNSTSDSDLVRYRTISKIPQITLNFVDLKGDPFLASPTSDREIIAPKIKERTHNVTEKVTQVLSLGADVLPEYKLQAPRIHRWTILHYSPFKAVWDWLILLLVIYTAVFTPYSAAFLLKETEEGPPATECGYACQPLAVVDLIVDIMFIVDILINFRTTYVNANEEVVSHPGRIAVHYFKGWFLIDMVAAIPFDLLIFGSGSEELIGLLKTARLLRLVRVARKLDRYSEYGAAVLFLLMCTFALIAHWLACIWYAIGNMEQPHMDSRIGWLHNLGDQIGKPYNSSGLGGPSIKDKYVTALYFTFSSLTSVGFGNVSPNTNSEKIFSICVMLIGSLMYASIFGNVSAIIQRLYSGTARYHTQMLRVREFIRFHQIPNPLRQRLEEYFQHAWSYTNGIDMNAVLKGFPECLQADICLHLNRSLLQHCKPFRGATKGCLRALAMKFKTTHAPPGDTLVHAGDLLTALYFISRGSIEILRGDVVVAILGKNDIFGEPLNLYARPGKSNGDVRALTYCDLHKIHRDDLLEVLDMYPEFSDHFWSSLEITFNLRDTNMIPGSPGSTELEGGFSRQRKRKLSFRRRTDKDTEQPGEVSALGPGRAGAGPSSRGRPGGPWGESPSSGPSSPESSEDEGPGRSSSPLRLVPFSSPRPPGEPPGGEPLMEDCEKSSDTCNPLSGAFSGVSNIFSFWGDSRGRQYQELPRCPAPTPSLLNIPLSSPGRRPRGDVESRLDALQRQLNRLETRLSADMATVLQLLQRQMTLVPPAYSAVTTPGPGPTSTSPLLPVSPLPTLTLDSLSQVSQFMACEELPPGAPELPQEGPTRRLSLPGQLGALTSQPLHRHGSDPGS

[10] = biological target: RXR alpha/PPAR gamma (Homo sapiens) (UniProt P37231+P19793); test: Agonist activity at human CMV-fused PPARgamma […]/RXRalpha (unknown origin) expressed in African green monkey CV1 cells transfected with luciferase plasmid assessed as maximum efficacy measured after 24 hrs by luciferase reporter gene assay relative to control; type: cell-based; conditions: CV-1
Procedure, shortened: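 CV1 cells were transfected, in DMEM with 5% charcoal-stripped FBS, with CMV-driven full PPARγ and RXRα plus a 2×PPRE TK-promoter luciferase reporter. After overnight growth, cells were replated at 15000/well for 4 h, then treated with 0.17 nM–10 μM in half-log dilutions for 24 h. Lysate luminescence was expressed as % of the maximum from 10 μM reference PPARγ agonist and fit to a 4-parameter logistic.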

[11] = Lipophilicity, logP of compound; type: physicochemical; conditions: octanol/water
Rattus norvegicus [12] = test: Hypoglycemic activity in Zucker fatty diabetes mellitus rat model assessed as increase in insulin levels in plasma at 0.03 to 1 mg/kg, po administered for 21 days and measured at 10 to 60 mins post glucose challenge on day 21 by OGTT; type: functional, organism-based; conditions: dose 0.03-1 mg/kg, time 21.0 day
Mus musculus = test: Hypoglycemic activity in Balb/c mouse assessed as increase in insulin secretion at 0.03 to 3 mg/kg, po administered 60 mins prior to glucose challenge and measured at 3 to 7 mins by IPGTT; type: functional, organism-based; conditions: dose 0.03-3 mg/kg
[13] = Aqueous solubility of the compound at pH 7.4; type: physicochemical; conditions: buffer
[14] = Solubility of the compound in 0.01 N HCl; type: physicochemical
Rattus norvegicus [15] = test: Hypoglycemic activity in Zucker fatty diabetes mellitus rat model assessed as reduction in blood glucose level administered orally for 21 days and measured at 10 to 60 mins post glucose challenge on day 21 by OGTT; type: functional, organism-based; conditions: dose 0.03-1 mg/kg, time 21.0 day

SMILES	Activity [1]	Activity ([2]; filed as agonist)	Emax [3]	pKa [4]	Activity [5]	EC50 [6]	Emax [7]	CLH [8]	inhibition (INH) [9]	Emax [10]	logP [11]	Activity (Rattus norvegicus [12])	Activity (Mus musculus)	solubility [13]	solubility [14]	Activity (Rattus norvegicus [15])	Activity [2]
CC#C[C@@H](CC(=O)O)c1ccc(OCc2ccc(CN3CCC4(CCc5ccccc54)CC3)cc2)cc1	inactive	Active	137%	8.6	inactive	1.3 nM	249%	–	–	–	–	–	–	–	–	–	–
CC#C[C@@H](CC(=O)O)c1ccc(OCc2ccc(CN3CCC4(CC3)CN(C)c3ccccc34)cc2)cc1	inactive	Active	134%	8.3	inactive	5.5 nM	268%	–	–	–	–	–	–	–	–	–	–
CC#C[C@@H](CC(=O)O)c1ccc(OCc2ccc(CN3CCC4(C=Cc5ccccc54)CC3)s2)cc1	inactive	Active	116%	7.4	inactive	0.93 nM	145%	–	–	–	–	–	–	–	–	–	–
CC#C[C@@H](CC(=O)O)c1ccc(OCc2ccc(CN3CCC4(C=Cc5ccccc54)CC3)cc2)cc1 [LY2881835]	inactive	Active	137%	8.1	inactive	–	162%	0.131 h⁻¹	Not Active	7%	4.9	Active	Active	61 µM (≈ 30 µg/mL)	13 µg/mL (≈ 26.4 µM)	Dose-dependent effect	–
O=C(O)C[C@@H](c1ccc(OCc2ccc3nc(-c4ccccc4)nn3c2)cc1)c1ccon1	inactive	–	141%	–	inactive	14000 nM	124%	–	–	–	–	–	–	–	–	–	inactive
CC#C[C@@H](CC(=O)O)c1ccc(OCc2ccc(CN3CCCc4cccc(OC)c43)s2)cc1	–	–	139%	6	–	3 nM	–	0.022 h⁻¹	Not Active	8%	5.2	Active	Active	> 100 µM	46 µg/mL (≈ 96.7 µM)	Dose-dependent effect	–
O=C(O)CCc1ccc(OCc2ccc(CN3CCC4(C=Cc5ccccc54)CC3)cc2)cc1F	inactive	–	144%	7.7	inactive	160 nM	282%	–	–	–	–	–	–	–	–	–	inactive
CC#C[C@@H](CC(=O)O)c1ccc(OCc2ccc(CN3CCC4(CCc5ccccc54)CC3)s2)cc1	inactive	Active	121%	7.9	inactive	1.7 nM	132%	0.288 h⁻¹	Not Active	15%	5	Active	Active	89 µM (≈ 44.5 µg/mL)	55 µg/mL (≈ 110 µM)	Dose-dependent effect	–
